Key:
[1] = target: T1, 5-hydroxytryptamine receptor 2A (Rattus norvegicus, UniProt P14842); test: Displacement of [3H]ketanserin from rat 5HT2A receptor expressed in mouse NIH3T3 cells; type: cell-based
Summary of the method: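 Membranes came from NIH-3T3 cells stably expressing rat 5-HT2A receptor (GF-6, 5500 fmol/mg). Competition used 0.5nM [3H]-ketanserin against increasing test compound concentrations (ca. 10 pM - 10 μM). Curves were fitted to give Ki, reported as mean (SEM) over n experiments.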

[2] = target: T1, 5-hydroxytryptamine receptor 2A; test: Agonist activity at rat 5HT2A receptor expressed in mouse NIH3T3 cells assessed as stimulation of inositol phosphate accumulation; type: functional, cell-based
Summary of the method: (§1)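 Read-out was stimulated radiolabeled inositol phosphate accumulation. Each plate normalized to water-stimulated wells (0%) and 10 μM serotonin (100%). EC50 and intrinsic activity given as mean (SEM) over n experiments.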

[3] = target: 5-hydroxytryptamine receptor 2A (Rattus norvegicus) (UniProt P14842); test: Intrinsic activity at rat 5HT2A receptor expressed in mouse NIH3T3 cells assessed as stimulation of inositol phosphate accumulation relative to serotonin; type: functional, cell-based
Chain of 5-hydroxytryptamine receptor 2A (Rattus norvegicus) (P14842 whole entry): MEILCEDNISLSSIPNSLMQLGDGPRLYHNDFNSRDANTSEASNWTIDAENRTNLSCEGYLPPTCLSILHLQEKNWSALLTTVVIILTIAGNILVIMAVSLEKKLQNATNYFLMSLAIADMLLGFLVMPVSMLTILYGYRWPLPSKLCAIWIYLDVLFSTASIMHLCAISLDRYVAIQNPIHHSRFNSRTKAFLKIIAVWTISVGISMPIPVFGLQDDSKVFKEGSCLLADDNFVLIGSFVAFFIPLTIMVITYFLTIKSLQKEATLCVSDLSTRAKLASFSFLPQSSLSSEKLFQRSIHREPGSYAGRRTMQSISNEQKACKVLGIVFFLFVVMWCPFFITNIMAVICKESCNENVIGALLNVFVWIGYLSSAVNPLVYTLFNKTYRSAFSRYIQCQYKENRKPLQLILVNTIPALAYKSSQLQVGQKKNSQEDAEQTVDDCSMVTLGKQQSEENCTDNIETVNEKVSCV
Summary of the method: as §1, with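 “NIH-3T3 cells stably expressing rat 5-HT2A receptor (GF-6, 5500 fmol/mg), kept in DMEM with 300 μg/ml G-418. Read-out” for “Read-out”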

[4] = tested on: Rattus norvegicus; test: Hallucinogenic activity in D-lysergic acid N,N-diethylamide-trained Sprague-Dawley rat assessed as disrupted behavior at 0.25 mg/kg, ip after 30 mins by two-lever drug discrimination assay; type: functional; conditions: route intraperitoneal
Summary of the method: (§2)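 Male Sprague-Dawley rats (200-220 g at start) trained to discriminate LSD tartrate (186 nmol/kg; 0.08 mg/kg, ip) from saline, FR50 food reinforcement, two levers. Test drug given ip 30 min before an extinction session. A session was scored as disruption if 50 presses on one lever were not completed within 5 min. %D is the percentage of rats disrupted at each dose.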

[5] = tested on: Rattus norvegicus; test: Hallucinogenic activity in D-lysergic acid N,N-diethylamide-trained Sprague-Dawley rat assessed as disrupted behavior at 0.38 mg/kg, ip after 30 mins by two-lever drug discrimination assay; type: functional; conditions: route intraperitoneal; summary of the method: as §2
[6] = tested on: Rattus norvegicus; test: Hallucinogenic activity in D-lysergic acid N,N-diethylamide-trained Sprague-Dawley rat assessed as disrupted behavior at 0.50 mg/kg, ip after 30 mins by two-lever drug discrimination assay; type: functional; conditions: dose 0.5 mg/kg; route intraperitoneal; summary of the method: as §2
[7] = tested on: Rattus norvegicus; test: Hallucinogenic activity in D-lysergic acid N,N-diethylamide-trained Sprague-Dawley rat assessed as selection of drug-appropriate lever at 0.25 mg/kg, ip after 30 mins by two-lever drug discrimination assay; type: functional; conditions: route intraperitoneal
Summary of the method: (§3)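 Male Sprague-Dawley rats (200-220 g at start) trained to discriminate LSD (0.08 mg/kg ip) from saline, FR50 food-reinforced two-lever task, training to ≥85% accuracy on 8 of 10 sessions. Test drug given ip 30 min before an extinction session, ended at 50 presses on one lever. %SDL is the percentage of rats choosing the drug lever per dose. Treatments randomized.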

[8] = tested on: Rattus norvegicus; test: Hallucinogenic activity in D-lysergic acid N,N-diethylamide-trained Sprague-Dawley rat assessed as selection of drug-appropriate lever at 0.38 mg/kg, ip after 30 mins by two-lever drug discrimination assay; type: functional; conditions: route intraperitoneal; summary of the method: as §3
[9] = tested on: Rattus norvegicus; test: Hallucinogenic activity in D-lysergic acid N,N-diethylamide-trained Sprague-Dawley rat assessed as selection of drug-appropriate lever at 0.50 mg/kg, ip after 30 mins by two-lever drug discrimination assay; type: functional; conditions: dose 0.5 mg/kg; route intraperitoneal; summary of the method: as §3
[10] = tested on: Rattus norvegicus; test: Hallucinogenic activity in D-lysergic acid N,N-diethylamide-trained Sprague-Dawley rat assessed as disrupted behavior at 0.09 mg/kg, ip after 30 mins by two-lever drug discrimination assay; type: functional; conditions: route intraperitoneal; summary of the method: as §2
[11] = tested on: Rattus norvegicus; test: Hallucinogenic activity in D-lysergic acid N,N-diethylamide-trained Sprague-Dawley rat assessed as disrupted behavior at 0.17 mg/kg, ip after 30 mins by two-lever drug discrimination assay; type: functional; conditions: route intraperitoneal; summary of the method: as §2
[12] = tested on: Rattus norvegicus; test: Hallucinogenic activity in D-lysergic acid N,N-diethylamide-trained Sprague-Dawley rat assessed as disrupted behavior at 0.35 mg/kg, ip after 30 mins by two-lever drug discrimination assay; type: functional; conditions: route intraperitoneal; summary of the method: as §2
[13] = tested on: Rattus norvegicus; test: Hallucinogenic activity in D-lysergic acid N,N-diethylamide-trained Sprague-Dawley rat assessed as selection of drug-appropriate lever at 0.09 mg/kg, ip after 30 mins by two-lever drug discrimination assay; type: functional; conditions: route intraperitoneal; summary of the method: as §3
[14] = tested on: Rattus norvegicus; test: Hallucinogenic activity in D-lysergic acid N,N-diethylamide-trained Sprague-Dawley rat assessed as selection of drug-appropriate lever at 0.17 mg/kg, ip after 30 mins by two-lever drug discrimination assay; type: functional; conditions: route intraperitoneal; summary of the method: as §3
[15] = tested on: Rattus norvegicus; test: Hallucinogenic activity in D-lysergic acid N,N-diethylamide-trained Sprague-Dawley rat assessed as selection of drug-appropriate lever at 0.35 mg/kg, ip after 30 mins by two-lever drug discrimination assay; type: functional; conditions: route intraperitoneal; summary of the method: as §3
[16] = tested on: Rattus norvegicus; test: Hallucinogenic potency in ip dosed D-lysergic acid N,N-diethylamide-trained Sprague-Dawley rat after 30 mins; type: functional; conditions: 0.5 h
[17] = tested on: Rattus norvegicus; test: Hallucinogenic activity in D-lysergic acid N,N-diethylamide-trained Sprague-Dawley rat assessed as disrupted behavior at 0.69 mg/kg, ip after 30 mins by two-lever drug discrimination assay; type: functional; conditions: route intraperitoneal; summary of the method: as §2
[18] = tested on: Rattus norvegicus; test: Hallucinogenic activity in D-lysergic acid N,N-diethylamide-trained Sprague-Dawley rat assessed as selection of drug-appropriate lever at 0.69 mg/kg, ip after 30 mins by two-lever drug discrimination assay; type: functional; conditions: route intraperitoneal; summary of the method: as §3

T1 sequence (P14842 whole entry): as above

SMILES	Ki [1] [nM]	EC50 [2] [nM]	Intrinsic activity [3] [%]	also measured
NCCc1c2c(c(Br)c3c1OCC3)OCCC2	11	9.4	61	
CC(N)Cc1c2c(c(Br)c3c1OCC3)OCC2 (centres undefined)	1		88	
COc1cc(CC(C)N)c(OC)cc1Br (centres undefined) [BROLAMFETAMINE]			73	Activity [4]: 46%; Activity [5]: 40%; Activity [6]: 36%; Activity [7]: 29%; Activity [8]: 50%; Activity [9]: 89%
CC(N)Cc1c2c(c(Br)c3c1OCC3)OCCC2 (centres undefined)	3.6	19	86	Activity [10]: 0%; Activity [11]: 0%; Activity [12]: 0%; Activity [13]: 33%; Activity [14]: 54%; Activity [15]: 83%; ED50 [16]: 0.38 µmol/kg
CC(N)Cc1c2c(c(Br)c3ccoc13)OCCC2 (centres undefined)	1	13	102	
CC(N)Cc1c2c(c(Br)c3c1OCCC3)OCCC2 (centres undefined)	3.1	258	72	
NCCc1c2c(c(Br)c3c1OCCC3)OCC2	8.4	146	64	
CC(N)Cc1c2c(c(Br)c3c1OCCC3)OCC2 (centres undefined)	5.3	78	74	Activity [11]: 17%; Activity [12]: 0%; Activity [17]: 0%; Activity [14]: 10%; Activity [15]: 41%; Activity [18]: 80%; ED50 [16]: 1.16 µmol/kg
NCCc1c2c(c(Br)c3c1OCCC3)OCCC2	4.5	241	61	
